Bioassay records as filed in PubChem.
Runt-SMMHC FRET – blocks binding of human RUNX1 Runt domain to CBFb-SMMHC. Cerulean-Runt/Venus-CBFb-SMMHC FRET ratio 530/480, 1 h. 220,000 tested, 0.74% active. inhibition, % at 20 µM. Q01196+Q13951;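 active means mean inhibition across duplicate retests at 20 µM reaching about 50%, limit read from the data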;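 further: 0% = DMSO wells and 100% = wells with excess untagged CBFb-SMMHC; inhibitors lower the FRET ratio by blocking Runt binding to CBFb-SMMHC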
Hck Nef HTS – blocks Nef-activated human Hck kinase. P08631. Recombinant Hck-YEEI plus Nef, Z-Lyte FRET kinase assay. inhibition, % at 20 µM. 220,000 tested, 0.68% active. AID 463187;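 active means Hck-Nef kinase inhibition above about 50%, limit read from the data; inactive means inhibition below that limit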;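 further: 0% = DMSO with Hck plus Nef and 100% = Hck alone without Nef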
Tb hexokinase – T. brucei hexokinase 1 inhibition. recombinant TbHK1, G6PDH-coupled NADH A340. inhibition, % at 10 µM. AID 1430. 220,000 tested, 0.11% active;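 active means inhibition of 50% or more in the single-dose primary screen; inactive means inhibition below 50%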
Runt-CBFb FRET – Runt domain-CBFb interaction inhibition; inhibition, % at 20 µM; AID 1496; 220,000 tested, 0.46% active; Q01196+Q13951; Cerulean-Runt/Venus-CBFb FRET ratio 530/480, 1 h;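 active means inhibition over about 50% at 20 µM in the single-dose screen, limit read from the data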;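 further: 0% = DMSO wells and 100% = excess unlabeled CBFb competitor control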
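Assay system: Cerulean-tagged RUNX1 Runt domain (FRET donor) fusion protein / Amount: 100 nM each of Venus-CBFb and Cerulean-Runt domain / Medium: Tris buffer pH 7.5 with salts and BSA / Also added: Venus-CBFb 100 nM / Schedule: 1 h complex formation plus 1 h compound treatment, room temperature / Signal: FRET fluorescence / Read-out: loss of energy transfer signal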
14-3-3 Bad inh – disrupts binding of bovine 14-3-3 zeta to phospho-Bad peptide; inhibition, % at 21.7 µM; 220,000 tested, 0.71% active; AID 781; TR-FRET 14-3-3zeta/Dy647-pBad peptide displacement, 1 h;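 active means inhibition above about 70%, limit read from the data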;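 further: 0% = full 14-3-3 plus peptide FRET controls and 100% = background without 14-3-3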
Target sequence (P63103 whole entry, looked up): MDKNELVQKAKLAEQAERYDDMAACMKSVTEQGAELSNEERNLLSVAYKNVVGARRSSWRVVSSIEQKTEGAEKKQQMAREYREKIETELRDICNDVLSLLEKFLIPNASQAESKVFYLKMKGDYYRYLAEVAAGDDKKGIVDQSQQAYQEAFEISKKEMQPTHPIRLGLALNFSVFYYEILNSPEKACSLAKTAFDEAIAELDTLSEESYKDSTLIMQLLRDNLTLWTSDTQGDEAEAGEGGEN
RanGTP-Impb inh – inhibitors of RanGTP-importin-beta interaction, primary screen, biochemical, FRET, CFP-Ran, YFP-importin-beta, homogeneous | cell-free CFP-Ran/YFP-importin-beta FRET ratio | inhibition, % (concentration not given with the values) | 300,000 tested, 1.1% active | AID 2216;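 active means more than half of the replicate wells show a fall in the fluorescence ratio signal beyond about 16%, limit read from the data, passing the limit was not always enough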;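 further: 0% = DMSO wells and 100% = Ran loaded with GDP instead of GTP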
RUNX1 CBFb TR – disrupts human RUNX1 Runt domain binding to CBFb; shares compounds with Runt-CBFb FRET; TR-FRET RUNX1 Runt domain-CBFb binding; inhibition, % at 20 µM; 480 tested, 20% active; AID 1502; in the data active means inhibition above about 40%
YIC counter – counter-screen YIC FRET for RanGTP-importin-beta inhibitors; 1,000 tested, 40% active; shares compounds with RanGTP-Impb inh; IC50, µM; Purified YIC probe, intramolecular FRET ratio YFP/CFP;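 active means fitted half-maximal inhibitory concentration no more than tenfold above the top dose tested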
Hck Nef conf – Hck-Nef kinase inhibition, confirmation; shares compounds with Hck Nef HTS; Recombinant Hck-YEEI:Nef, Z-Lyte FRET kinase assay; calls only at 10 µM; 1,300 tested, 28% active; AID 463188;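 active means average inhibition of at least 50%, with Z-scores no higher than 3 in both the phospho-tyrosine peptide and fluorescence counterscreens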
Active calls of the source: *. An excerpt weighted towards active compounds, which were near 2.2% of everything screened.

For COC(=O)C1=C(N)Oc2cc(C)n(Cc3ccncc3)c(=O)c2C1c1cccnc1 (stereo not given) the results were Hck Nef HTS -1, Tb hexokinase 1 and RanGTP-Impb inh -3.
`CC(=O)N1c2ccc(S(=O)(=O)N3CCC(C(=O)Nc4cccc(Cl)c4)CC3)cc2CC1C` (stereo not given) gave RanGTP-Impb inh 25* and YIC counter >50.
`COc1cc(/C=C2\CCCc3c2nc2ccccc2c3C(=O)O)cc(Br)c1O` gave RanGTP-Impb inh 0.
For COc1cc(OC)cc(C(=O)Nc2sc3c(c2C(N)=O)CCC3)c1 the results were RanGTP-Impb inh 18* and YIC counter >26.
Screening COc1ccccc1NC(=O)COC(=O)C1CCN(/C=C/C(=O)C(F)(F)F)CC1 returned Runt-SMMHC FRET -1, Hck Nef HTS -29, Tb hexokinase -32, Runt-CBFb FRET 0, 14-3-3 Bad inh 3 and RanGTP-Impb inh 1.
`Cc1ccccc1NC(=O)CN(C)S(=O)(=O)c1cccc2cccnc12` gave Runt-SMMHC FRET -4, Hck Nef HTS 1, Tb hexokinase -3, Runt-CBFb FRET 4, 14-3-3 Bad inh 3 and RanGTP-Impb inh -1.
O=C(CCCO)NNc1c2ccccc2nc2ccccc12 was read as Runt-SMMHC FRET 17, Hck Nef HTS 23, Tb hexokinase 2, Runt-CBFb FRET 14, 14-3-3 Bad inh -4, RanGTP-Impb inh 25* and YIC counter >50.
O=C(O)c1cc(N2N=C(C(F)(F)F)/C(=C/C=C/c3ccco3)C2=O)ccc1Cl was read as Runt-SMMHC FRET 39, Hck Nef HTS 97*, Tb hexokinase 16, Runt-CBFb FRET 53*, 14-3-3 Bad inh 27, RUNX1 CBFb TR 92* and Hck Nef conf active.
O=[N+]([O-])c1cccc(C(=S)N2CCN(c3ccccc3)CC2)c1 was read as Runt-SMMHC FRET 24, Hck Nef HTS 14, Tb hexokinase 9, Runt-CBFb FRET 53*, 14-3-3 Bad inh -2, RanGTP-Impb inh 1 and RUNX1 CBFb TR 21.
CCn1c(=N)c(S(=O)(=O)c2ccc(C)cc2)cc2c(=O)n3ccccc3nc21 was read as Hck Nef HTS 14, Tb hexokinase -6, 14-3-3 Bad inh -1 and RanGTP-Impb inh -1.
Screening Cc1ccc(C(=S)N2CCN(Cc3ccccc3)CC2)cc1 returned Runt-SMMHC FRET 38, Hck Nef HTS 14, Tb hexokinase 2, Runt-CBFb FRET 52*, 14-3-3 Bad inh -16, RanGTP-Impb inh 1 and RUNX1 CBFb TR 42*.
Screening CCOC(=O)C1=C(C)NC2=C(C(=O)CCC2)C1c1cccs1 (stereo not given) returned Runt-SMMHC FRET 2, Hck Nef HTS 6, Tb hexokinase -11, Runt-CBFb FRET -1, 14-3-3 Bad inh 2 and RanGTP-Impb inh 0.
`COc1ccc(OCC(=O)NNc2c3ccccc3nc3ccccc23)cc1` gave Runt-SMMHC FRET 9, Hck Nef HTS 1, Tb hexokinase -1, Runt-CBFb FRET 6, 14-3-3 Bad inh -5, RanGTP-Impb inh 27* and YIC counter >50.
For C=CCn1c(-c2cccs2)nc2nc3ccccc3nc21 the results were Runt-SMMHC FRET 126*, Hck Nef HTS 72*, Tb hexokinase -23, Runt-CBFb FRET 55*, 14-3-3 Bad inh -1, RanGTP-Impb inh 12, RUNX1 CBFb TR -15 and Hck Nef conf inactive.
For COc1ccc(N2Cc3ccccc3/C2=N\C(=O)Nc2ccccc2)cc1 the results were Runt-SMMHC FRET -2, Hck Nef HTS -14, Tb hexokinase -3, Runt-CBFb FRET -2, 14-3-3 Bad inh -6, RanGTP-Impb inh 17* and YIC counter >50.
CSc1nc(N)c(C#N)c(-c2ccc(Cl)cc2)c1C#N was read as Runt-SMMHC FRET -6, Hck Nef HTS 0, Tb hexokinase -12, Runt-CBFb FRET -3, 14-3-3 Bad inh 7 and RanGTP-Impb inh 5.
O=C(c1ccc(-c2cccc(C(F)(F)F)c2)o1)N1CCCC(C(F)(F)F)C1 (stereo not given) was read as RanGTP-Impb inh -2.
For Cc1ccc(OCCNC(=O)Cc2ccc(F)cc2)cc1 the results were Runt-SMMHC FRET -3, Hck Nef HTS 2, Tb hexokinase 3, Runt-CBFb FRET 1, 14-3-3 Bad inh -5 and RanGTP-Impb inh -1.
Screening CN1CCN(c2ccc(S(=O)(=O)N3CCCCC3)cc2NC(=O)Cc2ccc(Cl)cc2)CC1 returned Runt-SMMHC FRET -2, Hck Nef HTS 0, Tb hexokinase -6, Runt-CBFb FRET -4, 14-3-3 Bad inh 3, RanGTP-Impb inh 40* and YIC counter >50.
`Cc1csc2nc(CN3CCN(CC(=O)N(C)C)CC3)cc(=O)n12` gave RanGTP-Impb inh 2.
Screening Cc1sc2ncn(CC(=O)NCCCC(=O)N3CCN(Cc4ccc5c(c4)OCO5)CC3)c(=O)c2c1C returned Runt-SMMHC FRET 0, Hck Nef HTS -12, Tb hexokinase -6, Runt-CBFb FRET -1, 14-3-3 Bad inh -4, RanGTP-Impb inh 28* and YIC counter >50.
Screening Cc1cc2nnn(-c3nnc(-c4ccccc4)c4ccccc34)c2cc1C returned Runt-SMMHC FRET 3, Hck Nef HTS 0, Tb hexokinase -5, Runt-CBFb FRET -3, 14-3-3 Bad inh 13 and RanGTP-Impb inh 4.
Screening COc1ccc2cc(C(C)=O)c(=O)oc2c1 returned Runt-SMMHC FRET 62*, Hck Nef HTS 4, Tb hexokinase -26, Runt-CBFb FRET 19, 14-3-3 Bad inh 16, RanGTP-Impb inh 19* and YIC counter 35*.
Screening Cc1ccccc1C(=O)NCC(=O)Nc1ccc(C)c(S(=O)(=O)N2CCCCCC2)c1 returned RanGTP-Impb inh 1.
`CCOc1cc(C(=O)N[C@@H](C)C(=O)N2CCC3(CC2)NCCc2[nH]cnc23)cc(OCC)c1OCC` gave RanGTP-Impb inh 5.
For COc1ccc(/C=N/NC(=O)c2cc(O)c(O)c(O)c2)cc1Cn1cc([N+](=O)[O-])cn1 the results were Runt-SMMHC FRET 49, Hck Nef HTS 50*, Tb hexokinase -8, Runt-CBFb FRET 54*, 14-3-3 Bad inh 28, RanGTP-Impb inh 9, RUNX1 CBFb TR -5 and Hck Nef conf inactive.
